Results taken from ChEMBL document CHEMBL2311431, “Synthesis and biological evaluation of some 5-arylidene-2-(1,3-thiazol-2-ylimino)-1,3-thiazolidin-4-ones as dual anti-inflammatory/antimicrobial agents” (Bioorg Med Chem, 2013).
≈ marks a conversion by molar mass, not a printed value. Calls of active or inactive are those of the source. The calls are words filed in the database; no cut-off is given here.

Columns and labels:
[1] = system: Mus musculus; assay: Acute toxicity in AKR mouse up to 0.5 mmol/kg, ip; format: organism-based; conditions: in vivo
[2] = system: Mus musculus; assay: Antiinflammatory activity in AKR mouse assessed as inhibition of carrageenan-induced paw edema at 0.01 mmol/kg, ip measured after 3.5 hrs of carrageenan-challenge; format: functional
In short: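 AKR mice of both sexes (pregnant females excluded), 6-10 per group, fasted during the experiment. Edema induced by intradermal 0.05 mL of 2% carrageenin into the right hind paw. Compound given at 0.01 mmol/kg ip, suspended in water with Tween-80, at the same time as carrageenin.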

[3] = target: T1, Prostaglandin G/H synthase 1 (Ovis aries) (UniProt P05979); assay: (§1) Inhibition of ovine COX1 assessed as inhibition of PGF2a production by enzyme immunoassay; set-up: concentration or dose not given beside the values; conditions: concentration not given here
T1 sequence (whole entry): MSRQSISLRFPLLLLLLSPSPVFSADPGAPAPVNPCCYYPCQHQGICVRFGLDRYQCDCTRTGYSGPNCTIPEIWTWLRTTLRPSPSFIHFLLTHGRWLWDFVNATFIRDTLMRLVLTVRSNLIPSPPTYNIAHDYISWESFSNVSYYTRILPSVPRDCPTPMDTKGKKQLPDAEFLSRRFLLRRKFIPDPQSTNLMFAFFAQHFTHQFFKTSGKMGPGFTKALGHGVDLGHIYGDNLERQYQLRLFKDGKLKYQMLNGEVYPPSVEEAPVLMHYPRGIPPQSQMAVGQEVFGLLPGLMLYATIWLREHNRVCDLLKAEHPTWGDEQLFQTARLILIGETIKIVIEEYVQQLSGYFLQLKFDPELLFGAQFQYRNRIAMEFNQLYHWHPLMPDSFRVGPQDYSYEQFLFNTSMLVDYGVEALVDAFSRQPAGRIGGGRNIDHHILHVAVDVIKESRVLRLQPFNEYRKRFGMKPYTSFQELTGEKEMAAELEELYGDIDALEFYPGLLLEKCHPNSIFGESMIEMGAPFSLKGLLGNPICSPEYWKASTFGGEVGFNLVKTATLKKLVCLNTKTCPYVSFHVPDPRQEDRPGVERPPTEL
In short: (§2)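 Ovine COX-1 from a commercial screening kit, tested with 0.1 µM arachidonic acid, which is below the saturating level. COX-derived PGH2 is reduced by SnCl2 to PGF2a, quantified by enzyme immunoassay with a broad prostaglandin antibody. At least triplicate.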

[4] = target: T2, Prostaglandin G/H synthase 1 (Ovis aries, UniProt P05979); assay: as §1; in short: as §2
T2 sequence (P05979 whole entry): T1 sequence (whole entry)

[5] = (§3) Inhibition of soybean lipoxygenase assessed as inhibition of sodium linolate conversion to 13-hydroperoxylinoleic acid after 4 mins by spectrophotometry; set-up: species or system Glycine max; conditions: read-out: IC50
[6] = system: Glycine max; assay: as §3
[7] = system: Aspergillus niger; assay: Fungicidal activity against Aspergillus niger ATCC 6275 after 72 hrs by serial subcultivation method; format: functional; conditions: ATCC 6275, 72 h
[8] = system: Aspergillus niger; assay: Antifungal activity against Aspergillus niger ATCC 6275 after 72 hrs by serial dilution technique; format: functional; conditions: ATCC 6275, 72 h
In short: (§4)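 Serial dilution in malt broth; compounds from 1 mg/ml stocks in 5% DMSO; 72 h at 28 °C. MIC is the lowest concentration with no visible growth under a binocular microscope. Run in duplicate, repeated three times.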

[9] = system: Aspergillus fumigatus; assay: Fungicidal activity against Aspergillus fumigatus after 72 hrs by serial subcultivation method; format: functional
[10] = system: Aspergillus flavus; assay: Fungicidal activity against Aspergillus flavus ATCC 9643 after 72 hrs by serial subcultivation method; format: functional; conditions: ATCC 9643, 72 h
[11] = system: Trichoderma viride; assay: Fungicidal activity against Trichoderma viride IAM 5061 after 72 hrs by serial subcultivation method; format: functional; conditions: IAM 5061, 72 h
[12] = system: Penicillium ochrochloron; assay: Fungicidal activity against Penicillium ochrochloron ATCC 9112 after 72 hrs by serial subcultivation method; format: functional; conditions: ATCC 9112, 72 h
[13] = system: Aspergillus flavus; assay: Antifungal activity against Aspergillus flavus ATCC 9643 after 72 hrs by serial dilution technique; format: functional; conditions: ATCC 9643, 72 h; in short: as §4
[14] = system: Talaromyces funiculosus; assay: Fungicidal activity against Penicillium funiculosum ATCC 36839 after 72 hrs by serial subcultivation method; format: functional; conditions: ATCC 36839, 72 h
[15] = system: Aspergillus fumigatus; assay: Antifungal activity against Aspergillus fumigatus after 72 hrs by serial dilution technique; format: functional; in short: as §4
[16] = system: Trichoderma viride; assay: Antifungal activity against Trichoderma viride IAM 5061 after 72 hrs by serial dilution technique; format: functional; conditions: IAM 5061, 72 h; in short: as §4
[17] = system: Penicillium ochrochloron; assay: Antifungal activity against Penicillium ochrochloron ATCC 9112 after 72 hrs by serial dilution technique; format: functional; conditions: ATCC 9112, 72 h; in short: as §4
[18] = system: Talaromyces funiculosus; assay: Antifungal activity against Penicillium funiculosum ATCC 36839 after 72 hrs by serial dilution technique; format: functional; conditions: ATCC 36839, 72 h; in short: as §4
[19] = system: Escherichia coli; assay: Bactericidal activity against Escherichia coli ATCC 35210 after 72 hrs by serial subcultivation method; format: functional; conditions: ATCC 35210, 72 h
[20] = system: Pseudomonas aeruginosa; assay: Bactericidal activity against Pseudomonas aeruginosa ATCC 27853 after 72 hrs by serial subcultivation method; format: functional; conditions: ATCC 27853, 72 h
[21] = system: Listeria monocytogenes; assay: Bactericidal activity against Listeria monocytogenes NCTC 7973 after 72 hrs by serial subcultivation method; format: functional; conditions: NCTC 7973, 72 h
[22] = system: Bacillus cereus; assay: Bactericidal activity against Bacillus cereus clinical isolate after 72 hrs by serial subcultivation method; format: functional
[23] = system: Micrococcus flavus; assay: Bactericidal activity against Micrococcus flavus ATCC 10240 after 72 hrs by serial subcultivation method; format: functional; conditions: ATCC 10240, 72 h
[24] = system: Staphylococcus aureus; assay: Bactericidal activity against Staphylococcus aureus ATCC 6538 after 72 hrs by serial subcultivation method; format: functional; conditions: ATCC 6538, 72 h
[25] = system: Escherichia coli; assay: Antibacterial activity against Escherichia coli ATCC 35210 after 24 hr by microdilution test; format: functional; conditions: ATCC 35210, 24 h
In short: (§5)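 Broth microdilution in LB medium, about 1.0×10^4 cfu per well; compounds from 1 mg/ml stocks in 5% DMSO. Incubated 24 h. MIC is the lowest concentration with no visible growth under a binocular microscope. Run in duplicate, repeated three times.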

[26] = system: Listeria monocytogenes; assay: Antibacterial activity against Listeria monocytogenes NCTC 7973 after 24 hr by microdilution test; format: functional; conditions: NCTC 7973, 24 h; in short: as §5
[27] = system: Pseudomonas aeruginosa; assay: Antibacterial activity against Pseudomonas aeruginosa ATCC 27853 after 24 hr by microdilution test; format: functional; conditions: ATCC 27853, 24 h; in short: as §5
[28] = system: Micrococcus flavus; assay: Antibacterial activity against Micrococcus flavus ATCC 10240 after 24 hr by microdilution test; format: functional; conditions: ATCC 10240, 24 h; in short: as §5
[29] = system: Bacillus cereus; assay: Antibacterial activity against Bacillus cereus clinical isolate after 24 hr by microdilution test; format: functional; in short: as §5
[30] = system: Staphylococcus aureus; assay: Antibacterial activity against Staphylococcus aureus ATCC 6538 after 24 hr by microdilution test; format: functional; conditions: ATCC 6538, 24 h; in short: as §5

O=C1N/C(=N\c2nccs2)S/C1=C\c1c(Cl)cccc1Cl
Activity [1]: Non-toxic
inhibition in vivo at 10 µmol/kg [2]: 58.5%
inhibition [3]: 100%
IC50 [4]: 78 µM
IC50 [5]: 137 µM
inhibition [6]: 43%
MFC [7]: 70.2 µM (≈ 25 µg/mL)
MIC [8]: 56.2 µM (≈ 20 µg/mL)
MFC [9]: 70.2 µM (≈ 25 µg/mL)
MFC [10]: 70.2 µM (≈ 25 µg/mL)
MFC [11]: 28.1 µM (≈ 10 µg/mL)
MFC [12]: 56.2 µM (≈ 20 µg/mL)
MIC [13]: 56.2 µM (≈ 20 µg/mL)
MFC [14]: 70.2 µM (≈ 25 µg/mL)
MIC [15]: 56.2 µM (≈ 20 µg/mL)
MIC [16]: 21.1 µM (≈ 7.52 µg/mL)
MIC [17]: 28.1 µM (≈ 10 µg/mL)
MIC [18]: 28.1 µM (≈ 10 µg/mL)
MBC [19]: 56.2 µM (≈ 20 µg/mL)
MBC [20]: 28.1 µM (≈ 10 µg/mL)
MBC [21]: 84.2 µM (≈ 30 µg/mL)
MBC [22]: 28.1 µM (≈ 10 µg/mL)
MBC [23]: 84.2 µM (≈ 30 µg/mL)
MBC [24]: 56.2 µM (≈ 20 µg/mL)
MIC [25]: 28.1 µM (≈ 10 µg/mL)
MIC [26]: 56.2 µM (≈ 20 µg/mL)
MIC [27]: 21.1 µM (≈ 7.52 µg/mL)
MIC [28]: 56.2 µM (≈ 20 µg/mL)
MIC [29]: 21.1 µM (≈ 7.52 µg/mL)
MIC [30]: 28.1 µM (≈ 10 µg/mL)

O=C1N/C(=N\c2nccs2)S/C1=C\c1cc(Br)ccc1O
Activity [1]: Non-toxic
inhibition in vivo at 10 µmol/kg [2]: 54.4%
inhibition [3]: 73%
IC50 [4]: 65 µM
inhibition [6]: inactive
MFC [7]: 68 µM (≈ 26 µg/mL)
MIC [8]: 34 µM (≈ 13 µg/mL)
MFC [9]: 34 µM (≈ 13 µg/mL)
MFC [10]: 68 µM (≈ 26 µg/mL)
MFC [11]: 17 µM (≈ 6.5 µg/mL)
MFC [12]: 34 µM (≈ 13 µg/mL)
MIC [13]: 34 µM (≈ 13 µg/mL)
MFC [14]: 34 µM (≈ 13 µg/mL)
MIC [15]: 17 µM (≈ 6.5 µg/mL)
MIC [16]: 8.5 µM (≈ 3.25 µg/mL)
MIC [17]: 17 µM (≈ 6.5 µg/mL)
MIC [18]: 17 µM (≈ 6.5 µg/mL)
MBC [19]: 137 µM (≈ 52.4 µg/mL)
MBC [20]: 34 µM (≈ 13 µg/mL)
MBC [21]: 34 µM (≈ 13 µg/mL)
MBC [22]: 34 µM (≈ 13 µg/mL)
MBC [23]: 68 µM (≈ 26 µg/mL)
MBC [24]: 68 µM (≈ 26 µg/mL)
MIC [25]: 68 µM (≈ 26 µg/mL)
MIC [26]: 17 µM (≈ 6.5 µg/mL)
MIC [27]: 17 µM (≈ 6.5 µg/mL)
MIC [28]: 34 µM (≈ 13 µg/mL)
MIC [29]: 9 µM (≈ 3.44 µg/mL)
MIC [30]: 34 µM (≈ 13 µg/mL)

Cc1ccc(/C=C2\S/C(=N/c3nccs3)NC2=O)cc1
Activity [1]: Non-toxic
inhibition in vivo at 10 µmol/kg [2]: 47%
inhibition [3]: 99%
IC50 [4]: 51 µM
IC50 [5]: 92 µM
inhibition [6]: 67%
MFC [7]: 66 µM (≈ 19.9 µg/mL)
MIC [8]: 49.4 µM (≈ 14.9 µg/mL)
MFC [9]: 66 µM (≈ 19.9 µg/mL)
MFC [10]: 66 µM (≈ 19.9 µg/mL)
MFC [11]: 49.4 µM (≈ 14.9 µg/mL)
MFC [12]: 66 µM (≈ 19.9 µg/mL)
MIC [13]: 49.4 µM (≈ 14.9 µg/mL)
MFC [14]: 66 µM (≈ 19.9 µg/mL)
MIC [15]: 49.4 µM (≈ 14.9 µg/mL)
MIC [16]: 33 µM (≈ 9.95 µg/mL)
MIC [17]: 33 µM (≈ 9.95 µg/mL)
MIC [18]: 49.4 µM (≈ 14.9 µg/mL)
MBC [19]: 66 µM (≈ 19.9 µg/mL)
MBC [20]: 24.7 µM (≈ 7.44 µg/mL)
MBC [21]: 82.4 µM (≈ 24.8 µg/mL)
MBC [22]: 33 µM (≈ 9.95 µg/mL)
MBC [23]: 98.9 µM (≈ 29.8 µg/mL)
MBC [24]: 33 µM (≈ 9.95 µg/mL)
MIC [25]: 33 µM (≈ 9.95 µg/mL)
MIC [26]: 66 µM (≈ 19.9 µg/mL)
MIC [27]: 16.5 µM (≈ 4.97 µg/mL)
MIC [28]: 66 µM (≈ 19.9 µg/mL)
MIC [29]: 16.5 µM (≈ 4.97 µg/mL)
MIC [30]: 24.7 µM (≈ 7.44 µg/mL)
